Assay [1] concerns heart and organs of β2‐AR transgenic mice. As to the kind of experiment: Cardiac tracer uptake in whole organs by ex vivo NIR fluorescence imaging. Also on record: species or system mouse. To be noted: iv 0.5 mg/kg, 4 h, whole-organ Odyssey scan; P=0.057–0.1; n=4 per group.
For assay [2], the system named is ventricular lysates of β2‐AR transgenic mouse hearts. As to the kind of experiment: Quantification of peptide accumulation in mouse heart lysates. To be noted: sulfo‐Cy5.5 cyclic peptide iv 0.5 mg/kg, 4 h, β2‐AR Tg mice; n=4 per group. It is filed as in vivo.
Assay [3] relates to collagen IV. As to the kind of experiment: Coimmunostaining of collagen IV and T peptide in human cardiac tissue. To be noted: ex vivo costaining, IHD patient heart section, confocal microscopy. Put shortly:
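Fresh-frozen IHD and nonfibrotic donor human heart cryosections (10 or 5 µm) were PBS-washed, blocked in 10% normal goat serum for 2 h at room temperature, and incubated 72 h at 4 °C with sulfo-Cy5.5 T peptide (0.0375 µg/mL in PBS). Collagen IV was stained with primary antibody (10 µg/mL, overnight, 4 °C) and Alexa Fluor 488 anti-rabbit secondary (2 µg/mL). Nuclei were stained with Hoechst (5 µg/mL), and images were taken by confocal microscopy at ×20.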

Bridges are numbered along the chain shown (N, C = ends). Where no end group is shown, it is not given here.

Consider “GKWHCTTKFPHHYCLYG (disulfide 5-14 (inferred)) [cyclic peptide]”, for which the “peptide accumulation in kidneys and lungs, fibrotic vs nontransgenic mice” value in assay [1] is recorded as “near‐significant enhancement”. Moreover, the “amount of peptide per gram tissue, left vs right transgenic ventricle” value in assay [2] is given as “twice”.

As for TLTYTWS [T peptide], the “overlap with collagen IV in human cardiac tissue” value in assay [3] is reported as “high degree of overlap”.

The values are drawn from paper PMC8649514 (Journal of the American Heart Association: Cardiovascular …, 2021).
